Experimental data from paper PMC9166452 (International Journal of Nanomedicine, 2022).
Entries after “also recorded” stand apart in the source; their conditions may differ. Where a name gives a salt, the structure may show the parent alone.

Tests used:
In vivo toxicity [1] = assay: In vivo toxicity; design: species or system BALB/c nude mice; conditions: after tumor resection surgery, oral
Summary of the method: (§1)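 MDA-MB-231 cells (1×10^6/mouse) were injected into the second right mammary gland of nude mice. Caliper volume was V = (a×b2)/2. At 80–100 mm3, tumors were resected under isoflurane, leaving 5–10% residual. Twenty mice were split into four arms (surgery plus PBS, blank TPGS micelles, free or micelle-loaded test compound), dosed orally at equal volume every two days on days 0–14. Tumor size and body weight were followed every two days to day 17. Organs, including jejunum and lungs, and tumors were then taken for histology.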

[2] = Bidirectional transport across Caco-2 cell monolayers; assay type: in vitro ADME; conditions: human, Caco-2
Summary of the method: (§2)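 Monolayers of Caco-2 cells were grown on 0.4-μm polycarbonate Transwell inserts (2×10^5 cells/well) and used only after passing a TEER check. Free or TPGS-micelle test compound (2 μg/mL) was added apically or basolaterally and incubated 4 h at 37°C. Receiver fluid was assayed by HPLC. Verapamil was co-incubated 4 h. AP→BL transport was also run at 4°C. Papp = (dQ/dt)/(A·C0); ER = Papp(BL→AP)/Papp(AP→BL).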

P-glycoprotein (P-gp) = assay: as above; assay type: in vitro ADME; conditions: human, Caco-2, with verapamil 100 µM
Summary of the method: as §2

Caco-2 cell monolayers = assay: as above; assay type: in vitro ADME; conditions: AP→BL, 4°C
Summary of the method: as §2

In vivo toxicity [3] = assay: In vivo toxicity; design: species or system BALB/c nude mice; conditions: 0.25 mg/kg oral
Summary of the method: (§3)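 Female BALB/c nude mice (4 weeks old) received MDA-MB-231 cells (1×10^6/mouse) subcutaneously in the right thigh. At 50–100 mm3 they were randomised to PBS, free or micelle-loaded test compound, given 0.25 mg/kg by oral gavage every two days on days 0–14. Tumor size and body weight were taken every two days to day 17, then organs and tumors went to pathology/TUNEL. TIR was derived from mean tumor size, dosed vs control.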

[4] = In vitro release in simulated gastrointestinal fluids; assay type: physicochemical
[5] = system: subcutaneous xenografts of MDA-MB-231 cells; assay: Oral treatment of subcutaneous TNBC xenografts in nude mice; assay type: in vivo, BALB/c nude mice
Summary of the method: as §3

[6] = system: orthotopic TNBC (MDA-MB-231 cells); assay: Oral treatment combined with surgery on orthotopic TNBC in nude mice; assay type: in vivo, BALB/c nude mice; conditions: after tumor resection surgery
Summary of the method: as §1

[7] = mice, oral administration; cited from earlier work
[8] = oral, cited from earlier work
[9] = patients with advanced solid tumors

## O=C(CC1NCCCC1O)Cn1cnc2cc(Br)c(Cl)cc2c1=O (stereo not shown) [HF, Halofuginone hydrobromide]
In vivo toxicity [1]
  body weight change: caused the loss of body weight; also recorded: significant loss of body weight
  histology of jejunum (H&E): jejunum bleeding; also recorded: jejunum congestion was found
[2]
  Papp A→B at 4 h, 2 μg/mL: 4.73 ± 0.28 ×10⁻⁶ cm/s
  Papp B→A at 4 h, 2 μg/mL: 8.72 ± 0.16 ×10⁻⁶ cm/s
  efflux ratio at 4 h, 2 μg/mL: 1.84
P-glycoprotein (P-gp)
  Papp A→B at 4 h, 2 μg/mL: 6.25 ± 0.75 ×10⁻⁶ cm/s
  Papp B→A at 4 h, 2 μg/mL: 5.9 ± 0.1 ×10⁻⁶ cm/s
  efflux ratio at 4 h, 2 μg/mL: 0.94
Caco-2 cell monolayers
  Papp at 4°C compared with 37°C: lower than those at 37 °C
In vivo toxicity [3]
  histology of jejunum / bleeding (H&E): jejunum hemorrhage
In vivo toxicity [3]; every two days on days 0–14
  body weight change: caused the loss of body weight
[4]; simulated gastric fluids, from 0 to 8 hours
  cumulative release percentage (CRP) of HF: 53.25%
[4]; simulated gastric fluids, from 8 to 12 hours
  cumulative release percentage (CRP) of HF: 19.6%
[4]; simulated gastric fluids, within 24 hours
  cumulative release percentage (CRP) of HF: 80.03%
[4]; simulated intestinal fluids, from 0 to 8 hours
  cumulative release percentage (CRP) of HF: 54.39%
[4]; simulated intestinal fluids, from 8 to 12 hours
  cumulative release percentage (CRP) of HF: 18.17%
[4]; simulated intestinal fluids, within 24 hours
  cumulative release percentage (CRP) of HF: 82.61%
[5]; 0.25 mg/kg HF, oral gavage, every two days on days 0–14
  tumor inhibition rate (TIR): 47.55% ± 1.32
[5]; 0.25 mg/kg oral, 12 days after oral administration
  tumor size vs untreated mice: significant reduction in tumor size
[5]; 0.25 mg/kg oral, tumor sections
  tumor necrosis (H&E staining): larger necrotic area than those from the PBS group
[5]; 0.25 mg/kg oral, tumor tissues
  expression of Bcl-2, Bax and Caspase-3 in tumor (immunohistochemistry): markedly upregulated the expression of Bax and Caspase-3, and downregulated the expression of Bcl-2
[6]
  expression of Bcl-2, Bax and Caspase-3 in tumor (immunohistochemistry): regulated by HF and HTPM treatment
  lung metastasis (H&E, visual inspection): normal histological features without any tumors
  tumor growth vs PBS- and FTPM-treated groups: significant delay in tumor growth
  tumor necrosis (H&E staining): larger necrotic area than those from the PBS- and FTPM-treated groups
[6]; every two days on days 0–14
  tumor inhibition rate (TIR): 43.57% ± 1.15
[7]
  detection in plasma and red blood cells: not detected in plasma and red blood cells
  persistence in kidneys, liver and lungs: up to 48 hours
[8]; [9]
  "acute" maximum tolerated dose (MTD): 3.5 mg/day
  dose-limiting toxicities (DLT): nausea, vomiting, and fatigue
[8]
  dose recommended for chronic administration in Phase II clinical studies: 0.5 mg/day
